Reference: ChEMBL document CHEMBL1153829, “Exploiting chemical libraries, structure, and genomics in the search for kinase inhibitors” (Science, 1998)
Calls of active or inactive are those of the source. The calls are words filed in the database; no cut-off is given here.

What was measured:
Saccharomyces cerevisiae [1] = assay: Effect on CYC3 gene expression in delta snq2, delta pdr5 and delta erg6 knock out yeast YRP1 bearing cdc28-4 mutant allele assessed as change in mRNA level at 25 µM after 2 hrs by high-density oligonucleotide array; format: functional, organism-based; conditions: 25 M
Saccharomyces cerevisiae [2] = assay: Induction of HXT5 gene expression in delta snq2, delta pdr5 and delta erg6 knock out yeast YRP1 at 25 µM after 2 hrs by high-density oligonucleotide array; format: functional, organism-based
Outline: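 Drug-sensitized yeast strain grown to late logarithmic phase, then exposed to 25 μM inhibitor for 2 h. Polyadenylated mRNA was isolated and converted to biotin-labeled cRNA, which was hybridized to a set of four arrays carrying over 260,000 25-nucleotide oligomers. Transcripts changing more than twofold were scored, from triplicate hybridizations in each of two independent experiments.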

Nucleic Acid = assay: Induction of condensation of DNA; format: nucleic-acid assay
Saccharomyces cerevisiae [3] = assay: Increase in UB14 mRNA level in delta snq2, delta pdr5 and delta erg6 knock out yeast YRP1 at 25 µM after 2 hrs by high-density oligonucleotide array; format: functional, organism-based
Outline: (§1)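 Drug-sensitized S. cerevisiae cultures grown to late logarithmic phase, then exposed to 25 μM inhibitor for 2 h. Polyadenylated mRNA isolated, converted to biotin-labeled cRNA and hybridized to a set of four high-density arrays carrying more than 260,000 25-nucleotide oligomers. Transcripts scored as changed when they shifted more than twofold in triplicate hybridizations for each of two independent experiments.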

Saccharomyces cerevisiae [4] = assay: Increase in PHO81 mRNA level in delta snq2, delta pdr5 and delta erg6 knock out yeast YRP1 at 25 µM after 2 hrs by high-density oligonucleotide array; format: functional, organism-based; conditions: 25 M; outline: as §1
Saccharomyces cerevisiae [5] = assay: Decrease in RPS24A mRNA level in delta snq2, delta pdr5 and delta erg6 knock out yeast YRP1 at 25 µM after 2 hrs by high-density oligonucleotide array; format: functional; outline: as §1
Saccharomyces cerevisiae [6] = assay: Growth inhibition of delta snq2, delta pdr5 and delta erg6 knock out yeast YRP1 after 2 hrs; format: functional
[7] = Induction of microtubule […]
Saccharomyces cerevisiae [8] = assay: Increase in PCL5 mRNA level in delta snq2, delta pdr5 and delta erg6 knock out yeast YRP1 at 25 µM after 2 hrs by high-density oligonucleotide array; format: functional, organism-based; outline: as §1

| SMILES | Activity (Saccharomyces cerevisiae [1]) | Activity (Saccharomyces cerevisiae [2]) | Activity (Nucleic Acid) | Activity (Saccharomyces cerevisiae [3]) | Activity (Saccharomyces cerevisiae [4]) | fold change (FC) (Saccharomyces cerevisiae [5]) | GI50 (Saccharomyces cerevisiae [6]) | Activity [7] | Activity (Saccharomyces cerevisiae [8]) |
| --- | --- | --- | --- | --- | --- | --- | --- | --- | --- |
| CC(C)n1cnc2/c(=N/c3cccc(Cl)c3)nc(NCCO)[nH]c21 | Active | Active | Active | Active | Active | 3 | 30 µM | Active | Active |
| CN1CC[C@H](c2c(O)cc(O)c3c(=O)cc(-c4ccccc4Cl)oc23)[C@H](O)C1 [ALVOCIDIB] | Active | Active | – | Active | Active | 3 | – | – | Active |
